The IC50 is the point on the concentration scale where inhibition reaches its midpoint.

A value given as a limit tells only on which side of the number the result lay.

This assay can be described thus: Peroxynitrite scavenging activity assessed as inhibition of DHR 123 oxidation after 5 mins in presence of SIN-1 by fluorescence assay. The format is functional. In outline:
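ONOO− generated by decomposition of SIN-1 (10 μM) in buffer of 90 mM NaCl, 50 mM Na3PO4, 5 mM KCl, 100 μM DTPA, pH 7.4 (N2-purged, on ice), with DHR 123 working solution 5 μM. Fluorescence read (ex 480/em 530 nm) 5 min after treatment with and without SIN-1. Final minus background intensity gives % inhibition of oxidation; IC50, mean ± SD, three independent experiments. DL-penicillamine positive control.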
For `COc1ccc(C(=O)O[C@H]2[C@@H]3C=CO[C@@H](O[C@@H]4O[C@H](CO)[C@@H](O)[C@H](O)[C@H]4O)[C@@H]3[C@@]3(CO)O[C@@H]23)cc1OC`, the IC50 is over 100 µM.
In the case of `COc1cc(/C=C/C(=O)O[C@H]2[C@@H]3C=CO[C@@H](O[C@@H]4O[C@H](CO)[C@@H](O)[C@H](O)[C@H]4O)[C@@H]3[C@@]3(CO)O[C@@H]23)ccc1O` it was 1.6 µM; in that of `COc1cc(/C=C/C(=O)O[C@@H]2C[C@@](O)(CO)[C@H]3[C@H](O[C@@H]4O[C@H](CO)[C@@H](O)[C@H](O)[C@H]4O)OC=C[C@H]32)ccc1O`, 2 µM; in that of `O=C(O[C@H]1[C@@H]2CCO[C@@H](O[C@@H]3O[C@H](CO)[C@@H](O)[C@H](O)[C@H]3O)[C@@H]2[C@@]2(CO)O[C@@H]12)c1ccc(O)cc1`, 58.4 µM.
In the case of `COc1cc(CCO[C@@H]2O[C@H](CO)[C@@H](O)[C@H](O[C@@H]3O[C@H](C)[C@@H](O)[C@H](O)[C@H]3O)[C@H]2O)ccc1O` it was 7.7 µM; in that of `COc1cc(/C=C/C(=O)OC[C@H]2O[C@@H](Oc3ccc(O)cc3OC)[C@H](O)[C@@H](O)[C@@H]2O)ccc1O`, 0.48 µM; in that of `COc1cc(/C=C/C(=O)OC[C@H]2O[C@@H](Oc3ccc(CO)cc3OC)[C@H](O)[C@@H](O)[C@@H]2O)ccc1O`, 0.17 µM.
For `COc1ccc(/C=C/C(=O)O[C@H]2[C@@H]3C=CO[C@@H](O[C@@H]4O[C@H](CO)[C@@H](O)[C@H](O)[C@H]4O)[C@@H]3[C@@]3(CO)O[C@@H]23)cc1`, the IC50 is 78.5 µM.
As to `COc1cc(/C=C/C(=O)O[C@H]2[C@@H]3CCO[C@@H](O[C@@H]4O[C@H](CO)[C@@H](O)[C@H](O)[C@H]4O)[C@@H]3[C@@]3(CO)O[C@@H]23)ccc1O`, the IC50 came out at 2.2 µM.
As for `COc1cc(/C=C/C(=O)OC[C@H]2O[C@@H](OC[C@@H]3c4cc(/C=C/C=O)cc(OC)c4O[C@H]3c3ccc(O)c(OC)c3)[C@H](O)[C@@H](O)[C@@H]2O)ccc1O`, the IC50 came to 0.79 µM.
For the compound `O=C(OC[C@@]1(O)CO[C@@H](O[C@H]2[C@H](OCCc3ccc(O)cc3)O[C@H](CO)[C@@H](O)[C@@H]2O)[C@@H]1O)c1ccc(O)cc1`, the IC50 stood at 36.2 µM.
As to `COc1cc(C(=O)OC[C@@]2(O)CO[C@@H](O[C@H]3[C@H](OCCc4ccc(O)cc4)O[C@H](CO)[C@@H](O)[C@@H]3O)[C@@H]2O)ccc1O`, the IC50 came to 8.6 µM.
In the case of `COC/C=C/c1cc(OC)c2c(c1)[C@H](CO[C@@H]1O[C@H](COC(=O)/C=C/c3ccc(O)c(OC)c3)[C@@H](O)[C@H](O)[C@H]1O)[C@@H](c1ccc(O)c(OC)c1)O2` it was 0.34 µM; in that of `COc1cc(/C=C/C(=O)OC[C@H]2O[C@@H](O[C@@H]3OC=C[C@H]4[C@H](OC(=O)/C=C/c5ccc(O)c(OC)c5)[C@@H]5O[C@]5(CO)[C@@H]34)[C@H](O)[C@@H](O)[C@@H]2O)ccc1O`, 1.1 µM.
For the compound `COc1ccc(/C=C/C(=O)O[C@@H]2C[C@@](O)(CO)[C@H]3[C@H](O[C@@H]4O[C@H](CO)[C@@H](O)[C@H](O)[C@H]4O)OC=C[C@H]32)cc1O`, the IC50 amounted to 3.9 µM.
The same measure for `COc1ccc(C(=O)O[C@H]2[C@@H]3C=CO[C@@H](O[C@@H]4O[C@H](CO)[C@@H](O)[C@H](O)[C@H]4O)[C@@H]3[C@@]3(CO)O[C@@H]23)cc1`: 36.4 µM.
The same measure for `O=C(/C=C/c1ccc(O)cc1)OC[C@@]1(O)CO[C@@H](O[C@H]2[C@H](OCCc3ccc(O)cc3)O[C@H](CO)[C@@H](O)[C@@H]2O)[C@@H]1O`: 4.5 µM; for `OC[C@H]1O[C@@H](OCCc2ccc(O)cc2)[C@H](O[C@@H]2OC[C@](O)(CO)[C@H]2O)[C@@H](O)[C@@H]1O`: 15.7 µM; for `C[C@]1(O)C[C@@H](OC(=O)c2ccc(O)cc2)[C@@H]2CCO[C@@H](O[C@@H]3O[C@H](CO)[C@@H](O)[C@H](O)[C@H]3O)[C@@H]21`: 8.3 µM.
With `COc1cc(/C=C/C(=O)OC[C@]23O[C@H]2[C@@H](OC(=O)/C=C/c2ccc(O)c(OC)c2)[C@@H]2C=CO[C@@H](O[C@@H]4O[C@H](CO)[C@@H](O)[C@H](O)[C@H]4O)[C@@H]23)ccc1O`, the IC50 was determined as 0.88 µM.
As for `O=C(O[C@@H]1C[C@@](O)(CO)[C@H]2[C@H](O[C@@H]3O[C@H](CO)[C@@H](O)[C@H](O)[C@H]3O)OCC[C@H]21)c1ccc(O)cc1`, the IC50 is 39.5 µM.
In the case of `COc1cc(/C=C/C(=O)OC[C@H]2O[C@@H](OCCC3(O)CCC(=O)CC3)[C@H](O)[C@@H](O)[C@@H]2O)ccc1O` it was 1.02 µM.
`COc1cc(/C=C/C(=O)OC[C@H]2O[C@@H](OCCc3ccc(O)cc3)[C@H](O)[C@@H](O)[C@@H]2O)ccc1O`: the IC50 amounted to 0.14 µM.
Turning to `COc1cc(/C=C/C(=O)OC[C@H]2OC(OC[C@H]3[C@@H](Cc4ccc(O)c(OC)c4)CO[C@@H]3c3ccc(O)c(OC)c3)[C@H](O)[C@@H](O)[C@@H]2O)ccc1O` (some centres undefined), the concentration for half-maximal inhibition (IC50) came out at 0.81 µM.
Consider `O=C(OC1C[C@@]2(O)COC3C[C@@H](O[C@@H]4O[C@H](CO)[C@@H](O)[C@H](O)[C@H]4O)[C@H]2[C@H]1C3)c1ccc(O)cc1` (some centres undefined), for which the IC50 is 76.7 µM.
`CC(C)(S)C(N)C(=O)O` (racemic) [DL-PENICILLAMINE]: the IC50 is 3.4 µM.
For the compound `O=C(O[C@H]1[C@@H]2C=CO[C@@H](O[C@@H]3O[C@H](CO)[C@@H](O)[C@H](O)[C@H]3O)[C@@H]2[C@@]2(CO)O[C@@H]12)c1ccc(O)cc1` [CATALPOSIDE], the IC50 is over 100 µM.
Regarding `COc1cc(C(=O)O[C@H]2[C@@H]3C=CO[C@@H](O[C@@H]4O[C@H](CO)[C@@H](O)[C@H](O)[C@H]4O)[C@@H]3[C@@]3(CO)O[C@@H]23)ccc1O` [PICROSIDE II], the IC50 came to 6 µM.
For `O=C(/C=C/c1ccc(O)cc1)O[C@H]1[C@@H]2C=CO[C@@H](O[C@@H]3O[C@H](CO)[C@@H](O)[C@H](O)[C@H]3O)[C@@H]2[C@@]2(CO)O[C@@H]12` [SPECIOSIDE], the IC50 is 13.6 µM.
